Results on three compounds are retold here after paper PMC5553550 (Nature nanotechnology, 2017).

One data set concerns pSmad1/5. Put plainly: Western blot of Smad phosphorylation in C2C12 cells. The class given is cell-based, mouse.
Data set [1] has as its system noggin. To be noted: C2C12 cells; ref [5],[41]; cited from earlier work.
Data set [2] concerns noggin. Briefly: SPR binding to immobilized noggin. The settings on record: heparin 0.01-100 µM or PA 1 10-60 µM; HEPES buffer pH 7.6, 25 °C. On the technique in general: In SPR one partner is held on a chip, and binding of the other changes the refractive index at the surface.
The subject of data set [3] is BMP-2 signaling in C2C12 cells. Put plainly: BMP-2 induced ALP activity in C2C12 cells. The settings on record: BMP-2 75 ng/mL, 3 days; for enhancement of BMP-2 induced ALP activity, in words: PA or monosaccharide 25 μM, n = 8. The class given is cell-based, mouse.
Another data set concerns BMP-2. The settings on record: known effect; ref [4],[5]; cited from earlier work.
Another data set relates to C2C12 cells. Put plainly: Mineralization assay. The class given is cell-based, mouse. The settings on record: BMP-2 100 ng/mL; heparin 0.62 μM (10 μg/mL) or PA 25 μM; 10 days.
Data set [4] relates to BMP-4 signaling in C2C12 cells. Briefly: BMP-4 induced ALP activity in C2C12 cells. The class given is cell-based, mouse. The settings on record: BMP-4 75 ng/mL, monosaccharide 1 25 μM, 3 days; n = 8. The method, boiled down: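 C2C12 cells were co-treated with BMP-4 (75 ng/mL) and either the glycopeptide amphiphile nanostructure or the free sulfated monosaccharide, each at 25 μM. Osteoblast differentiation was read out as alkaline phosphatase (ALP) activity. Results are reported as mean ± SEM with n = 8.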

A short description of data set [5]: SAXS / cryo-TEM of self-assembly. The class given is physicochemical. To be noted: cryo-TEM at 25 μM or SAXS.

Take `c1ccc2c(-c3cnn4cc(-c5ccc(N6CCNCC6)cc5)cnc34)ccnc2c1` [LDN-193189]: the “BMP-2 mediated Smad phosphorylation with LDN-193189” value in the data set on pSmad1/5 (LDN-193189 0.5 μM, BMP-2 75 ng/mL, regardless of heparin or PA 1) is recorded as “impeded the BMP-2 mediated phosphorylation of Smads”.

For the compound Heparin, in the data set with noggin [1], the “effect on noggin activity” value is “binds and inhibits noggin activity, thereby rescuing BMP signaling and the subsequent ALP expression in C2C12 cells”. Also, the “pSmad1/5 accumulation with BMP-2” value with pSmad1/5 (BMP-2 75 ng/mL, 3 h, heparin 0.62 μM or PA 1 25 μM, n = 3) is listed as “significantly higher relative to that with BMP-2 alone”. Besides, in the data set with pSmad1/5 (heparin 0.62 μM or PA 1 25 μM, no BMP-2), the “pSmad1/5 accumulation without BMP-2” value was “did not enhance accumulation of pSmad proteins”. Further, in the data set with noggin [2], the “SPR binding to noggin” value is listed as “did not observe a strong binding to noggin”. Further, the “enhancement of ALP expression vs BMP-2 alone, factor” value in data set [3] (normalized to DNA, dose response for heparin and HS) is listed as 5. In data set [3], the “enhancement of BMP-2 induced ALP activity, in words” value is “more potent response than HS”. For the same compound, in the data set with BMP-2, the “half-life of BMP-2” value is “prolong the half-life of BMP-2”. Besides, in the data set on C2C12 cells, the “matrix mineralization of C2C12 cells” value is recorded as “inhibited BMP-2 (100 ng/mL) dependent mineralization”.

Regarding `CC(=O)N[C@H]1[C@H](OCCN=[N+]=[N-])O[C@H](COS(=O)(=O)O)[C@@H](OS(=O)(=O)O)[C@@H]1OS(=O)(=O)O` [monosaccharide 1, 2-Azidoethyl 2-acetamido-3,4,6-tri-O-sulfo-2-deoxy-β-D-glycopyranoside], the “amplification of BMP-4 signaling (ALP activity)” value in data set [4] is given as “found this not to be the case”. Further, the “enhancement of BMP-2 induced ALP activity, in words” value in data set [3] is “found this not to be the case”. In addition, the “self-assembly / supramolecular structure” value in data set [5] is given as “absence of any significant supramolecular structure”.
